The target in one series is sigma-1 receptor (Cavia porcellus, UniProt Q60492). Put plainly: sigma-1 radioligand competition binding assay. Also noted: species or system rodent. A general note: Displacement assays read how much labelled ligand stays bound in the presence of the test substance.
The test system of another series is 7 dpf zebrafish larvae. The series can be described thus: zebrafish strobe light response. The class given is in vivo, Danio rerio. The conditions noted are these: for switch of strobe light response from freezing to escape behavior (in words): dose curves, freezing index, 7 dpf larvae, 1 hr incubation. An outline of the steps: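 7 dpf larvae (EkkWill; TuAB sigmar1 frameshift mutants vs WT siblings) raised in 10 mM HEPES-E3 at 28 °C, 10 per well. Compound added at 1:100 from stock, 1 hr at 28 °C in ambient light; genetic tests included 10 μM scopolamine. Infrared video across alternating 1-min dark/strobe periods. Freezing index = third-quartile motion, strobe minus dark. 12 wells/dose; switching concentration taken from the dose-curve zero intercept.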

Entries after “also recorded” stand apart in the source; their conditions may differ.

Sequence of sigma-1 receptor (Q60492 whole entry): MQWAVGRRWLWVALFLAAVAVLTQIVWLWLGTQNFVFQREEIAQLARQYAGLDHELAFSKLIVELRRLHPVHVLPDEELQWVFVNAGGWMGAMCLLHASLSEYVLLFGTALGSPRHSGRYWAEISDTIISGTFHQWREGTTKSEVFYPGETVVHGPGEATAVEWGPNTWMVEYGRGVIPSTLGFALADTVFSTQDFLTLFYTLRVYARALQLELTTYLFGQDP

Take `Cc1cccc(NC(=O)CCN2CCNCC2)c1` [Compound 27, 3-(piperazin-1-yl)-N-(m-tolyl)propanamide]: the “sigma-1 binding (in words)” value at sigma-1 receptor is on record as “lost its binding potency at sigma-1”. Also, the “switch of strobe light response from freezing to escape behavior (in words)” value with 7 dpf zebrafish larvae is given as “no effect; also recorded: ineffective at modulating behavior”.

Turning to `CC(N)Cc1ccccc1` (centres unmarked) [amphetamine], the “switch of strobe light response from freezing to escape behavior (in words)” value in the series with 7 dpf zebrafish larvae was “did not cause strobe-induced”. Still for that read-out and setting: then `COC(=O)[C@H]1[C@@H](OC(=O)c2ccccc2)C[C@@H]2CC[C@H]1N2C` [cocaine], with “did not cause strobe-induced”; and `COC(=O)C(c1ccccc1)C1CCCCN1` (centres unmarked) [methylphenidate], with “did not cause strobe-induced”. As to `COc1ccccc1N1CCN(CC(O)COc2cccc3ccccc23)CC1` (centres unmarked) [naftopidil], in the series on 7 dpf zebrafish larvae (5 μM), the “switch from freezing to escape at 5 μM” value is reported as “just barely switched the zebrafish response from freezing to escape”. Besides, the “immobilization of larvae at 10 μM” value in the series with 7 dpf zebrafish larvae (10 μM, presumably due to toxicity) is “completely immobilized the larvae”. Take `CN1CCC[C@H]1c1cccnc1` [nicotine]: the “switch of strobe light response from freezing to escape behavior (in words)” value in the series with 7 dpf zebrafish larvae is on record as “did not cause strobe-induced”.

The record behind these values is paper PMC4912403 (Nature chemical biology, 2016).
